Stoichiometry N and remaining activity data for 2 compounds are collected here from publication PMC3383389 (Molecular and Biochemical Parasitology, 2012).

Assay [1] concerns the target Trypanosoma brucei M32 metallocarboxypeptidase TbMCP-1, N-terminally GST-tagged recombinant enzyme (Trypanosoma brucei (Lister 427)). Briefly: SEC. Background: In gel filtration, larger molecules generally elute earlier.
Assay [2] has as its target T1, TbMCP-1 (Trypanosoma brucei, UniProt Q386R0).
T1 sequence (Q386R0 1-503): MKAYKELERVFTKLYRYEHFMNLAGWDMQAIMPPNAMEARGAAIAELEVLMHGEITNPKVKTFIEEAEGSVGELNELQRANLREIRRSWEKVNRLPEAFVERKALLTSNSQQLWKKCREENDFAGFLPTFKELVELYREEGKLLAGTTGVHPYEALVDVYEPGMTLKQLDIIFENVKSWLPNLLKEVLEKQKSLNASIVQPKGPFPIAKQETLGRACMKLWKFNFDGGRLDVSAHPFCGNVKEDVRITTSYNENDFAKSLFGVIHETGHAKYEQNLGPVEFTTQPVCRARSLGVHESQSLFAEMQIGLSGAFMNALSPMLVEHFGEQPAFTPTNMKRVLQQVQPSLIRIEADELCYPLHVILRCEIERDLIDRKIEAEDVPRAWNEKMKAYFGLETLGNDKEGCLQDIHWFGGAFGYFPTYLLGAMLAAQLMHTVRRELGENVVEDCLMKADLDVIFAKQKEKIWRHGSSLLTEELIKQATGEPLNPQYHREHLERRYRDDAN
Description: inhibition of FA-Ala-Lys hydrolysis after pre-incubation. The class given is biochemical. As to conditions: read-out: % residual activity at 5 μM. An outline of the steps: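 GST-fused recombinant TbMCP-1 was expressed in E. coli BL21 Codon Plus (DE3), purified on glutathione-agarose and desalted. The enzyme was pre-incubated with test compound (metal chlorides were tested from 1 µM to 1 mM). Activity was then read continuously at 340 nm with 200 µM furyl-acryloyl-Ala-Lys in 100 mM MOPS, pH 7.3, and reported as % residual activity.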

One may read the stoichiometry N as the number of molecules, sites or subunits per partner or assembly. Turning to “Trypanosoma brucei M32 metallocarboxypeptidase TbMCP-1, N-terminally GST-tagged recombinant enzyme”, the stoichiometry N in assay [1] came to 2.
Consider `N=C(N)NCCSC(CC(=O)O)C(=O)O` (centres unmarked) [GEMSA], for which, in assay [2], the remaining activity at 5 µM came out at 9.1 ± 1.2%.
